In data set [1] the target is Methionine aminopeptidase 2 (Homo sapiens) (UniProt P50579). The data set is described as follows: Inhibition of human MetAP2 assessed as remaining enzyme activity after 8 hrs. Also on record: concentration or dose not given beside the values. An outline of the steps: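 The hMetAP2 assay follows the fraction of active enzyme remaining during an 8 h incubation with inhibitor, relative to an enzyme-only control.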

Data set [2] relates to Rattus norvegicus. As to the kind of experiment: Inhibition of MetAP2 level in Sprague-Dawley rat thymus assessed as free enzyme level at 0.3 mg/kg, iv by ELISA. The format is functional, organism-based. On the set-up: dose 0.3 mg/kg. In a few lines: (§1)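 Male Sprague-Dawley rats (200-225 g, n=3 per group) were dosed once IV at 0.3 mg/kg or PO at 0.3 or 3.0 mg/kg, in 11% HPCD in water. Blood, liver, lung, thymus and pooled non-mesenteric lymph nodes were taken at ~24 h and lysed or homogenized with NP-40. Free MetAP2 was measured by ELISA and expressed as % of vehicle.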
In general terms: An ELISA detects its analyte on a solid surface through an enzyme-linked reagent.

Data set [3] concerns the target Methionine aminopeptidase 2 (Homo sapiens) (UniProt P50579). As to the kind of experiment: Inhibition of human MetAP2 activity after end of experiment. On the set-up: scale not given: the % may be the effect or the level left.
Data set [4] has as its system Rattus norvegicus. The data set is described as follows: Inhibition of MetAP2 level in Sprague-Dawley rat lung assessed as free enzyme level at 0.3 mg/kg, iv by ELISA. Also on record: dose 0.3 mg/kg. The format is functional, organism-based. An outline of the steps: as §1
For data set [5], the system named is Liver microsome. The data set is described as follows: Retention time in human liver microsomes treated with at 5 mM PPI-2458 by LC/MS analysis. The format is ADME. As to conditions: 5000 µM. In a few lines:
(§2)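 Liver microsomes (pooled male/female) in 100 mM KPO4 pH 7.4 with PPI-2458 (5 mM stock), pre-incubated 5 min at 37°C, then 10 mM NADPH added; 20 min at 37°C with shaking. Time-zero and no-NADPH controls. Quenched with CH3CN; supernatant dried and redissolved in water. Analysed by LC-MS, ESI+ full scan 300–800 amu, C18 column, 10→50% B gradient.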

For data set [6], the system named is Rattus norvegicus. The data set is described as follows: Inhibition of MetAP2 level in Sprague-Dawley rat thymus assessed as free enzyme level at 0.3 mg/kg, po by ELISA. The format is functional, organism-based. Also on record: dose 0.3 mg/kg. In a few lines:
as §1

Data set [7] relates to Rattus norvegicus. The data set is described as follows: Inhibition of MetAP2 level in Sprague-Dawley rat lymph nodes assessed as free enzyme level at 0.3 mg/kg, iv by ELISA. The format is functional, organism-based. On the set-up: dose 0.3 mg/kg. In a few lines: as §1
For data set [8], the system named is Rattus norvegicus. As to the kind of experiment: Inhibition of MetAP2 level in Sprague-Dawley rat lung assessed as free enzyme level at 3 mg/kg, po by ELISA. Also on record: dose 3 mg/kg. The format is functional, organism-based. In a few lines: as §1
The test system of data set [9] is Rattus norvegicus. As to the kind of experiment: Inhibition of MetAP2 level in Sprague-Dawley rat liver assessed as free enzyme level at 3 mg/kg, po by ELISA. The format is functional, organism-based. On the set-up: dose 3 mg/kg. In a few lines: as §1
In data set [10] the test system is Rattus norvegicus. The data set is described as follows: Inhibition of MetAP2 level in Sprague-Dawley rat liver assessed as free enzyme level at 0.3 mg/kg, po by ELISA. On the set-up: dose 0.3 mg/kg. The format is functional, organism-based. An outline of the steps:
as §1

Data set [11] concerns Rattus norvegicus. As to the kind of experiment: Inhibition of MetAP2 level in Sprague-Dawley rat thymus assessed as free enzyme level at 3 mg/kg, po by ELISA. The format is functional, organism-based. On the set-up: dose 3 mg/kg. An outline of the steps: as §1
A short description of data set [12]: Retention time in mouse liver microsomes treated with at 5 mM PPI-2458 by LC/MS analysis. Particulars: 5000 µM. The format is ADME. In a few lines: as §2
The subject of data set [13] is Liver microsome. The data set is described as follows: Retention time in rat liver microsomes treated with at 5 mM PPI-2458 by LC/MS analysis. The format is ADME. Particulars: 5000 µM. An outline of the steps: as §2
The test system of data set [14] is Rattus norvegicus. As to the kind of experiment: Inhibition of MetAP2 level in Sprague-Dawley rat lymph nodes assessed as free enzyme level at 0.3 mg/kg, po by ELISA. The format is functional, organism-based. On the set-up: dose 0.3 mg/kg. In a few lines: as §1
The subject of data set [15] is Rattus norvegicus. The data set is described as follows: Inhibition of MetAP2 level in Sprague-Dawley rat lymph nodes assessed as free enzyme level at 3 mg/kg, po by ELISA. On the set-up: dose 3 mg/kg. The format is functional, organism-based. In a few lines: as §1
Data set [16] has as its system Rattus norvegicus. As to the kind of experiment: Inhibition of MetAP2 level in Sprague-Dawley rat liver assessed as free enzyme level at 0.3 mg/kg, iv by ELISA. The format is functional, organism-based. Also on record: dose 0.3 mg/kg. An outline of the steps: as §1
For data set [17], the system named is Rattus norvegicus. As to the kind of experiment: Inhibition of MetAP2 level in Sprague-Dawley rat whole blood assessed as free enzyme level at 0.3 mg/kg, iv by ELISA. The format is functional, organism-based. Also on record: dose 0.3 mg/kg. An outline of the steps: as §1
Data set [18] relates to Rattus norvegicus. The data set is described as follows: Inhibition of MetAP2 level in Sprague-Dawley rat whole blood assessed as free enzyme level at 0.3 mg/kg, po by ELISA. The format is functional, organism-based. On the set-up: dose 0.3 mg/kg. An outline of the steps:
as §1

Data set [19] has as its system Liver microsome. The data set is described as follows: Retention time in dog liver microsomes treated with at 5 mM PPI-2458 by LC/MS analysis. Particulars: 5000 µM. The format is ADME, Canis lupus familiaris. An outline of the steps: as §2
(In general: Liver microsomes are vesicles of endoplasmic reticulum, rich in cytochrome P450 enzymes.)

Data set [20] is described as follows: Retention time in monkey liver microsomes treated with at 5 mM PPI-2458 by LC/MS analysis. The format is ADME, Macaca mulatta. Particulars: rhesus monkey, 5000 µM. In a few lines:
as §2

The test system of data set [21] is Rattus norvegicus. The data set is described as follows: Inhibition of MetAP2 level in Sprague-Dawley rat whole blood assessed as free enzyme level at 3 mg/kg, po by ELISA. Also on record: dose 3 mg/kg. The format is functional, organism-based. In a few lines: as §1
The test system of data set [22] is Rattus norvegicus. As to the kind of experiment: Inhibition of MetAP2 level in Sprague-Dawley rat lung assessed as free enzyme level at 0.3 mg/kg, po by ELISA. On the set-up: dose 0.3 mg/kg. The format is functional, organism-based. In a few lines: as §1

Active and inactive are the calls of the source. No cut-off for these calls is given here.

Our source for the Activity, inhibition and Retention_time values is ChEMBL document CHEMBL3526018, “Metabolites of PPI-2458, a selective, irreversible inhibitor of methionine aminopeptidase-2: structure determination and in vivo activity” (Drug Metab Dispos, 2013).

Methionine aminopeptidase 2 (Homo sapiens), sequence (P50579 2-478 limits assumed): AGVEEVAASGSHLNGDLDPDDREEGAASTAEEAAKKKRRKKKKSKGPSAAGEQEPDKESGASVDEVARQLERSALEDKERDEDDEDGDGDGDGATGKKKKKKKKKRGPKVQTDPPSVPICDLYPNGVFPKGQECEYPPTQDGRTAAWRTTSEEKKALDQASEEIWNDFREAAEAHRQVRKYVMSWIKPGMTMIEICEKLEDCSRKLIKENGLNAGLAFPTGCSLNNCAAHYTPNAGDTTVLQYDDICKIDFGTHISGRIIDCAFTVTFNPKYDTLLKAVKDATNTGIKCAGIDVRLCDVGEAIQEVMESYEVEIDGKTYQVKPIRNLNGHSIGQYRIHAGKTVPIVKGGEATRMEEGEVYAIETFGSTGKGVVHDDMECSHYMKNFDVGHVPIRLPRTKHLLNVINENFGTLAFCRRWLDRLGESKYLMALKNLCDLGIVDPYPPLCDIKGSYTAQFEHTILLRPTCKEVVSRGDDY

Take `CO[C@@H]1[C@H](OC(=O)N[C@@H](C(N)=O)C(C)(C)O)CC[C@]2(CO2)[C@H]1[C@@]1(C)O[C@@H]1C[C@H]1OC1(C)C`: the Activity in [1] is 6%.
For the molecule `CO[C@@H]1[C@H](OC(=O)N[C@@H](C(N)=O)C(C)C)CC[C@]2(CO2)[C@H]1[C@@]1(C)O[C@@H]1C[C@@H]1OC1(C)C`, the inhibition entry with Rattus norvegicus [2], with Rattus norvegicus [4], in the data set with Rattus norvegicus [7], in the data set with Rattus norvegicus [8], in the data set on Rattus norvegicus [9] and in the data set on Rattus norvegicus [11] was “Active” throughout. Further, the inhibition result with Rattus norvegicus [15], with Rattus norvegicus [16], with Rattus norvegicus [17] and in the data set with Rattus norvegicus [21] was “Active” throughout. The Activity in data set [3] was 40%; in data set [1] it was 58%. Also, the Retention_time (in the data set with Liver microsome [5]; in data set [12]; in the data set on Liver microsome [13]; with Liver microsome [19]; in data set [20]) was 20.1 min in each case. Moreover, the inhibition entry with Rattus norvegicus [6], with Rattus norvegicus [10], in the data set with Rattus norvegicus [14], in the data set on Rattus norvegicus [18] and in the data set on Rattus norvegicus [22] was “inactive” each time.
On to `CO[C@@H]1[C@H](OC(=O)N[C@@H](C(N)=O)C(C)(C)O)CC[C@]2(CO2)[C@H]1[C@@]1(C)O[C@@H]1C[C@@H]1OC1(C)C`, for which the Activity in data set [1] stood at 39%.
In the case of `CO[C@@H]1[C@H](OC(=O)N[C@@H](C(N)=O)C(C)(C)O)CC[C@]2(CO2)[C@H]1[C@@]1(C)O[C@@H]1CC=C(C)C`, the inhibition entry in the data set with Rattus norvegicus [2], with Rattus norvegicus [4], with Rattus norvegicus [6], in the data set on Rattus norvegicus [7], in the data set with Rattus norvegicus [8] and in the data set with Rattus norvegicus [9] was “Active” in each case. The inhibition result in the data set on Rattus norvegicus [10], with Rattus norvegicus [11], with Rattus norvegicus [14], in the data set with Rattus norvegicus [15], in the data set on Rattus norvegicus [16] and in the data set with Rattus norvegicus [17] was “Active” in each case. Further, the inhibition result in the data set on Rattus norvegicus [18], in the data set on Rattus norvegicus [21] and in the data set with Rattus norvegicus [22] was “Active” throughout. The Retention_time (in the data set on Liver microsome [5]; in data set [12]; in the data set on Liver microsome [13]; in the data set with Liver microsome [19]; in data set [20]) was 26.7 min each time. The Activity in data set [1] turned out to be 1%.
For the molecule `CO[C@@H]1[C@H](OC(=O)N[C@@H](C(N)=O)C(C)C)CC[C@]2(CO2)[C@H]1[C@@]1(C)O[C@@H]1CCC(C)(C)O`, the Activity in data set [1] was found to be 90%.
In the case of `CO[C@@H]1[C@H](OC(=O)N[C@@H](C(N)=O)C(C)C)CC[C@]2(CO2)[C@H]1[C@@]1(C)O[C@@H]1C/C=C(\C)CO`, the inhibition entry with Rattus norvegicus [2], in the data set with Rattus norvegicus [4], in the data set with Rattus norvegicus [7], with Rattus norvegicus [8], in the data set on Rattus norvegicus [9] and in the data set with Rattus norvegicus [11] was “Active” each time. Also, the inhibition entry in the data set on Rattus norvegicus [15], in the data set on Rattus norvegicus [16], in the data set with Rattus norvegicus [17] and in the data set on Rattus norvegicus [21] was “Active” each time. The Activity was determined as 90% in data set [3] and 9% in [1]. The Retention_time (in the data set on Liver microsome [5]; in [12]; in the data set on Liver microsome [13]; with Liver microsome [19]; in data set [20]) was 17.6 min throughout. Also, the inhibition result in the data set with Rattus norvegicus [6], in the data set with Rattus norvegicus [10], in the data set on Rattus norvegicus [14], in the data set with Rattus norvegicus [18] and in the data set on Rattus norvegicus [22] was “inactive” throughout.
As to `CO[C@@H]1[C@H](OC(=O)N[C@@H](C(N)=O)C(C)C)CC[C@]2(CO2)[C@H]1[C@@]1(C)O[C@@H]1C[C@H]1OC1(C)C`, the inhibition entry in the data set with Rattus norvegicus [2], with Rattus norvegicus [4], with Rattus norvegicus [7], in the data set with Rattus norvegicus [8], in the data set on Rattus norvegicus [9] and in the data set with Rattus norvegicus [11] was “Active” throughout. Moreover, the inhibition result in the data set on Rattus norvegicus [15], in the data set on Rattus norvegicus [16], in the data set with Rattus norvegicus [17] and in the data set with Rattus norvegicus [21] was “Active” in each case. Further, the Activity was determined as 90% in data set [3] and 10% in data set [1]. Besides, the Retention_time (with Liver microsome [5]; in data set [12]; in the data set on Liver microsome [13]; with Liver microsome [19]; in data set [20]) was 20.8 min throughout. In addition, the inhibition result with Rattus norvegicus [6], with Rattus norvegicus [10], with Rattus norvegicus [14], with Rattus norvegicus [18] and in the data set on Rattus norvegicus [22] was “inactive” throughout.
